ChEMBL document CHEMBL1156157, “1,7-Disubstituted oxyindoles are potent and selective EP(3) receptor antagonists” (Bioorg Med Chem Lett, 2010)

How the values were obtained:
[1] = target: T1, Prostaglandin E2 receptor EP3 subtype (Homo sapiens, UniProt P43115); assay: Displacement of [3H]PGE2 from human EP3 receptor in buffer
T1 sequence (P43115 whole entry): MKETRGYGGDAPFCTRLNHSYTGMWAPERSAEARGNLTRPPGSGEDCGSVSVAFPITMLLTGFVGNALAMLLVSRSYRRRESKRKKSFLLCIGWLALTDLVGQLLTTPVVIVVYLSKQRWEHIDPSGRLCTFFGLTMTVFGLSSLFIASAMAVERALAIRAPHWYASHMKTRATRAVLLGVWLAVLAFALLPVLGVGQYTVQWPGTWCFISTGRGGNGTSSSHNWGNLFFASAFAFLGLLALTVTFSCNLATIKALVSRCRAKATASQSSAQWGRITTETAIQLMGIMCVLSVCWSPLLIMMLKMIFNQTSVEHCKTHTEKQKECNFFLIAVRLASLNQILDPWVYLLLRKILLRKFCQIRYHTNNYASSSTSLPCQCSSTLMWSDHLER

[2] = target: T1, Prostaglandin E2 receptor EP3 subtype; assay: Displacement of [3H]PGE2 from human EP3 receptor in presence of 10% human serum
Rattus norvegicus = organism: Rattus norvegicus; assay: Antithrombotic activity in rat assessed as platelet aggregation; assay type: functional
Procedure, shortened: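 Functional EP3 antagonism measured in a rat platelet aggregation assay. Values reported as EC50 in nM.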

Cytochrome P450 3A4 = Cytochrome P450 3A4 (Homo sapiens, UniProt P08684); assay: Inhibition of human CYP3A4 using 7-benzyloxy-4-trifluoromethylcoumarin as substrate; assay type: ADME
Chain of Cytochrome P450 3A4 (P08684 whole entry): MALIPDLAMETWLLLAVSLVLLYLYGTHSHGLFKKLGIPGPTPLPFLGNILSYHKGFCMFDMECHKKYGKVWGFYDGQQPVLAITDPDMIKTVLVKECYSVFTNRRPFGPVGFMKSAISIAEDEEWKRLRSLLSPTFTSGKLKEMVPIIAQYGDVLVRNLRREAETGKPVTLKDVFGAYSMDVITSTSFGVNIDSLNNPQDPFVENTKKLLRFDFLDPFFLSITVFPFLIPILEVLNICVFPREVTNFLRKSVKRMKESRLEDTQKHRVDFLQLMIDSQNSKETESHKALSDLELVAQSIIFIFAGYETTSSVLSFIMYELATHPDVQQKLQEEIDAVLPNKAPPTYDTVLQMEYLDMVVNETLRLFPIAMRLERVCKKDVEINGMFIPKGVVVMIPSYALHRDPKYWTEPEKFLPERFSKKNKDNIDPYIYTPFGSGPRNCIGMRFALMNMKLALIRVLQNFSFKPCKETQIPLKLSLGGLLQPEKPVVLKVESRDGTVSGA
Procedure, shortened: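 Inhibition of human CYP3A4 with 7-benzyloxy-4-trifluoromethylcoumarin (BFC) as substrate. Values given as IC50.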

[3] = Metabolic stability in human liver microsomes assessed as parent compound remaining after 30 mins; assay type: ADME, Microsome; conditions: read-out: Stability
Procedure, shortened: (§1)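 Compounds incubated with liver microsomes from human, rat, mouse, dog or monkey. Read-out is percent parent compound remaining at 30 min of incubation.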

[4] = Metabolic stability in rat liver microsomes assessed as parent compound remaining after 30 mins; assay type: ADME, Microsome; conditions: read-out: Stability; procedure, shortened: as §1
[5] = Metabolic stability in mouse liver microsomes assessed as parent compound remaining after 30 mins; assay type: ADME, Microsome; conditions: read-out: Stability; procedure, shortened: as §1

| Compound | IC50 [1] [nM] | IC50 [2] [nM] | IC50 (Rattus norvegicus) [nM] | inhibition (INH) (Cytochrome P450 3A4) | remaining at 0.5 h [3] [%] | remaining at 0.5 h [4] [%] | remaining at 0.5 h [5] [%] | EC50 (Rattus norvegicus) [nM] |
| --- | --- | --- | --- | --- | --- | --- | --- | --- |
| O=C(/C=C/c1cccc2c1N(Cc1ccc3ccccc3c1)C(=O)C2(F)F)NS(=O)(=O)c1ccc(Cl)cc1 | 5.5 | 125 | > 800 | Active |  |  |  |  |
| O=C(/C=C/c1cccc2c1N(Cc1ccc3ccccc3c1)C(=O)C2(F)F)NS(=O)(=O)c1ccc(F)cc1 | 2.7 | 27.2 | > 800 | Active |  |  |  |  |
| O=C(/C=C/c1cccc2c1N(Cc1ccc3ccccc3c1)C(=O)C2(CO)CO)NS(=O)(=O)c1ccc(F)c(F)c1 | 11.6 | 187 |  |  |  |  |  |  |
| O=C(/C=C/c1cccc2c1N(Cc1ccc3ccccc3c1)C(=O)C2=O)NS(=O)(=O)c1ccc(F)cc1 | 1.6 | 33.9 |  |  |  |  |  |  |
| O=C(/C=C/c1cccc2c1N(Cc1ccc(F)c(F)c1)C(=O)C2(F)F)NS(=O)(=O)c1cc(F)c(F)cc1F | 16.5 | 721 | > 800 | Active |  |  |  |  |
| CC1C(=O)N(Cc2ccc(F)c(F)c2)c2c(/C=C/C(=O)NS(=O)(=O)c3cc(F)c(F)cc3F)cccc21 (stereo unspecified) | 1.4 | 10.7 |  |  |  |  |  |  |
| O=C(/C=C/c1cccc2c1N(Cc1ccc3ccccc3c1)C(=O)C2)NS(=O)(=O)c1cc(F)c(F)cc1F | 0.3 | 10.2 |  |  | 73.9 | 62.5 |  | 1090 |
| O=C(/C=C/c1cccc2c1N(Cc1ccc3ccccc3c1)C(=O)C2=O)NS(=O)(=O)c1cc(F)c(F)cc1F | 0.6 | 17.4 |  |  |  |  |  |  |
| O=C(/C=C/c1cccc2c1N(Cc1ccc3ccccc3c1)C(=O)C2=O)NS(=O)(=O)c1ccc(Cl)c(Cl)c1 | 1 | 12.7 |  |  |  |  |  |  |
| O=C(/C=C/c1cccc2c1N(Cc1ccc3ccccc3c1)C(=O)C21OCCO1)NS(=O)(=O)c1cc(Cl)c(Cl)s1 | 7.9 | 82.4 |  |  |  |  |  |  |
| O=C(/C=C/c1cccc2c1N(Cc1ccc3ccccc3c1)C(=O)C2)NS(=O)(=O)c1cccc(Cl)c1 | 0.6 | 8.1 |  |  | 56.8 | 29.8 | 7.8 | 405 |
| O=C(/C=C/c1cccc2c1N(Cc1ccc(F)c(F)c1)C(=O)C2(F)F)NS(=O)(=O)c1ccc(F)c(F)c1 | 1.3 | 251 | > 800 | Active |  |  |  |  |
| O=C(/C=C/c1cccc2c1N(Cc1ccc(Cl)cc1Cl)C(=O)C2=O)NS(=O)(=O)c1cc(Cl)c(Cl)s1 | 6.5 | 136 |  |  |  |  |  |  |
| O=C(/C=C/c1cccc2c1N(Cc1ccc3ccccc3c1)C(=O)C2)NS(=O)(=O)c1cccs1 | 23.6 |  |  |  |  |  |  |  |
| O=C(/C=C/c1cccc2c1N(Cc1ccc3ccccc3c1)C(=O)C2=O)NS(=O)(=O)c1cccs1 | 13.7 | 260 |  |  |  |  |  |  |
| O=C(/C=C/c1cccc2c1N(Cc1ccc3ccccc3c1)C(=O)C2=O)NS(=O)(=O)c1cc(Cl)c(Cl)s1 | 12.3 | 15 |  |  |  |  |  |  |
| O=C(/C=C/c1cccc2c1N(Cc1ccc3ccccc3c1)C(=O)C2(CO)CO)NS(=O)(=O)c1cc(Cl)c(Cl)s1 | 2.3 | 243 |  |  |  |  |  |  |
| CC1C(=O)N(Cc2ccc3ccccc3c2)c2c(/C=C/C(=O)NS(=O)(=O)c3ccc(F)c(F)c3)cccc21 (stereo unspecified) | 0.6 | 20 |  |  |  |  |  |  |
| O=C(/C=C/c1cccc2c1N(Cc1ccc(F)c(F)c1)C(=O)C2(F)F)NS(=O)(=O)c1cc(Cl)c(Cl)s1 | 7.2 | 980 | > 800 | Active |  |  |  |  |
| CC1C(=O)N(Cc2ccc(Cl)cc2Cl)c2c(/C=C/C(=O)NS(=O)(=O)c3cc(Cl)c(Cl)s3)cccc21 (stereo unspecified) | 3.4 | 23.9 |  |  |  |  |  | 47 |
| CC1C(=O)N(Cc2ccc3ccccc3c2)c2c(/C=C/C(=O)NS(=O)(=O)c3cccc(Cl)c3)cccc21 (stereo unspecified) | 0.4 | 2.8 |  |  | 24.8 | 13.1 | 5.63 |  |
| CC1C(=O)N(Cc2ccc3ccccc3c2)c2c(/C=C/C(=O)NS(=O)(=O)c3ccc(Cl)c(Cl)c3)cccc21 (stereo unspecified) | 0.6 | 4.1 |  |  | 36.4 | 10.3 | 5.83 |  |
| CC1C(=O)N(Cc2ccc(Cl)cc2Cl)c2c(/C=C/C(=O)NS(=O)(=O)c3cccs3)cccc21 (stereo unspecified) | 2.4 | 660 |  |  |  |  |  |  |
| CC1C(=O)N(Cc2ccc(F)c(F)c2)c2c(/C=C/C(=O)NS(=O)(=O)c3cccc(Cl)c3)cccc21 (stereo unspecified) | 4 | 39 |  |  |  |  |  |  |
| CC1C(=O)N(Cc2ccc3ccccc3c2)c2c(/C=C/C(=O)NS(=O)(=O)c3cc(F)c(F)cc3F)cccc21 (stereo unspecified) | 0.3 | 5.4 |  |  | 13.7 | 17.6 | 5.1 | 19 |

Second part, the compound after the results:

| IC50 [1] [nM] | IC50 [2] [nM] | IC50 (Rattus norvegicus) [nM] | inhibition (INH) (Cytochrome P450 3A4) | remaining at 0.5 h [3] [%] | remaining at 0.5 h [4] [%] | remaining at 0.5 h [5] [%] | EC50 (Rattus norvegicus) [nM] | Compound |
| --- | --- | --- | --- | --- | --- | --- | --- | --- |
| 0.9 | 95.8 |  |  |  |  |  |  | CC1C(=O)N(Cc2ccc(F)c(F)c2)c2c(/C=C/C(=O)NS(=O)(=O)c3ccc(Cl)c(Cl)c3)cccc21 (stereo unspecified) |
| 0.5 | 6.8 |  |  | 49.5 | 23.6 | 7.26 |  | CC1C(=O)N(Cc2ccc(Cl)cc2Cl)c2c(/C=C/C(=O)NS(=O)(=O)c3cccc(Cl)c3)cccc21 (stereo unspecified) |
| 0.7 | 3.3 |  |  | 54.3 | 23.5 | 39.1 | 137 | O=C(/C=C/c1cccc2c1N(Cc1ccc(Cl)cc1Cl)C(=O)C2)NS(=O)(=O)c1ccc(F)c(F)c1 |
| 0.4 | 55.4 |  |  |  |  |  |  | O=C(/C=C/c1cccc2c1N(Cc1ccc(F)c(F)c1)C(=O)C2)NS(=O)(=O)c1cc(Cl)c(Cl)s1 |
| 0.4 | 3.3 |  |  | 64.7 | 62.1 | 16 |  | CC1C(=O)N(Cc2ccc(Cl)cc2Cl)c2c(/C=C/C(=O)NS(=O)(=O)c3ccc(F)c(F)c3)cccc21 (stereo unspecified) |
| 0.4 | 35.5 |  |  |  |  |  |  | O=C(/C=C/c1cccc2c1N(Cc1ccc(F)c(F)c1)C(=O)C2)NS(=O)(=O)c1cccc(Cl)c1 |
| 0.3 | 55.4 |  |  |  |  |  |  | O=C(/C=C/c1cccc2c1N(Cc1ccc(F)c(F)c1)C(=O)C2)NS(=O)(=O)c1ccc(Cl)c(Cl)c1 |
| 0.9 | 9.8 |  |  |  |  |  |  | CC1C(=O)N(Cc2ccc(Cl)cc2Cl)c2c(/C=C/C(=O)NS(=O)(=O)c3ccc(Cl)c(Cl)c3)cccc21 (stereo unspecified) |
| 5 | 416 | > 800 | Active |  |  |  |  | O=C(/C=C/c1cccc2c1N(Cc1ccc(F)c(F)c1)C(=O)C2(F)F)NS(=O)(=O)c1cccc(Cl)c1 |
| 0.5 | 4.3 |  |  | 48.4 | 22.4 | 4.85 |  | CC1C(=O)N(Cc2ccc(Cl)cc2Cl)c2c(/C=C/C(=O)NS(=O)(=O)c3cc(F)c(F)cc3F)cccc21 (stereo unspecified) |
| 0.5 | 5.2 |  |  | 66.5 | 46 | 15.7 |  | O=C(/C=C/c1cccc2c1N(Cc1ccc3ccccc3c1)C(=O)C2)NS(=O)(=O)c1ccc(Cl)c(Cl)c1 |
| 1.2 | 3.3 |  |  | 53.3 | 26.8 | 56.1 | 316 | O=C(/C=C/c1cccc2c1N(Cc1ccc(Cl)cc1Cl)C(=O)C2)NS(=O)(=O)c1ccc(Cl)c(Cl)c1 |
| 0.4 | 6.9 |  |  | 65.9 | 43 | 13.2 | 246 | O=C(/C=C/c1cccc2c1N(Cc1ccc3ccccc3c1)C(=O)C2)NS(=O)(=O)c1ccc(F)c(F)c1 |
| 0.2 | 64.7 | > 800 | Active |  |  |  |  | O=C(/C=C/c1cccc2c1N(Cc1ccc(Cl)cc1Cl)C(=O)C2(F)F)NS(=O)(=O)c1ccc(F)cc1 |
| 0.7 | 42 |  |  |  |  |  |  | O=C(/C=C/c1cccc2c1N(Cc1ccc(F)c(F)c1)C(=O)C2)NS(=O)(=O)c1cc(F)c(F)cc1F |
| 1.1 | 251 | > 800 | Active |  |  |  |  | O=C(/C=C/c1cccc2c1N(Cc1ccc(Cl)cc1Cl)C(=O)C2(F)F)NS(=O)(=O)c1ccc(Cl)cc1 |
| 0.9 | 47.8 |  |  |  |  |  |  | O=C(/C=C/c1cccc2c1N(Cc1ccc(F)c(F)c1)C(=O)C2)NS(=O)(=O)c1ccc(F)c(F)c1 |
| 1.3 |  | > 800 | Active |  |  |  |  | O=C(/C=C/c1cccc2c1N(Cc1ccc(F)c(F)c1)C(=O)C2(F)F)NS(=O)(=O)c1ccc(Cl)c(Cl)c1 |
| 0.5 | 9.4 |  |  | 50.4 | 21 | 33.9 | 290 | O=C(/C=C/c1cccc2c1N(Cc1ccc(Cl)cc1Cl)C(=O)C2)NS(=O)(=O)c1cccc(Cl)c1 |
| 0.2 | 4.4 |  |  | 61.6 | 50.6 | 70.1 | 361 | O=C(/C=C/c1cccc2c1N(Cc1ccc(Cl)cc1Cl)C(=O)C2)NS(=O)(=O)c1cc(F)c(F)cc1F |
